Assay outcomes (PubChem)
IDH1 R132H inh – inhibitors of IDH1 R132H reductase, primary screen, biochemical, plate reader, single point | Isocitrate dehydrogenase [NADP] cytoplasmic (Homo sapiens), O75874 | diaphorase/resazurin fluorescence, 60 min | inhibition, % at 10 µM | 0.18% of 70,000 active | AID 624101, 2012; in the data active = inhibition above about 34%; inconclusive = no clear call, values can overlap the other calls; inactive = below about 11%;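 note: 0% = DMSO and 100% = no enzyme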
GASC1 inh – inhibitors of GASC-1 (KDM4C) histone demethylase, primary screen, biochemical, single concentration HTS; GST-KDM4C 2-372, H3K9me3 peptide, LANCE TR-FRET; inhibition, % at 12.5 µM; 0.15% of 96,000 active; AID 720574, 2013;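 active = mean replicate inhibition above about 25%, with at least 55% of replicates also reaching it, limit read from the data, passing the limit was not always enough; inconclusive = only one of those two conditions met; inactive = neither condition met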
Target sequence (Q9H3R0 2-372 limits assumed): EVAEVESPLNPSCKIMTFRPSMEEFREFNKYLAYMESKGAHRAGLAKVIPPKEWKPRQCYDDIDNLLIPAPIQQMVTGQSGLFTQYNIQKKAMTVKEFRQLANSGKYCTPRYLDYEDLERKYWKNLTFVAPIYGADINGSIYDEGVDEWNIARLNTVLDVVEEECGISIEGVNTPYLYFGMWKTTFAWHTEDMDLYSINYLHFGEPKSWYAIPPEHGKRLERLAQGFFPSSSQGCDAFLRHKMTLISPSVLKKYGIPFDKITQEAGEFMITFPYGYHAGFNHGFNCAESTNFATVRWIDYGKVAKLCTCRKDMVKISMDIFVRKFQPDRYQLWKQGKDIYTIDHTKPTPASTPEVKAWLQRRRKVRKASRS
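Material: GST-tagged GASC-1 (JMJD2C) catalytic fragment, aa 2-372 / Quantity: enzyme final amount 10 nM / Medium: HEPES buffer, pH 7.5, plus ascorbate / Doses: one test concentration per compound / Incubation: 30 min reaction, 60 min detection, RT / Measured by: LANCE TR-FRET / Read-out: inhibition from TR-FRET ratio decrease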
T cruzi growth-1 – T. cruzi intracellular proliferation inhibitors, primary screen, cell-based, beta-gal Tulahuen parasites, NIH3T3 host, luminescence; T. cruzi beta-gal in NIH3T3, GalScreen luminescence, 90 h; inhibition, % at 8.34 µM; 5.9% of 77,000 active; AID 624255, 2012;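 active = mean inhibition above about 93%, with at least 55% of replicates each passing it, limit read from the data, passing the limit was not always enough; inconclusive = only one of those two conditions holds; inactive = neither condition holds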
T cruzi growth-2 – T. cruzi intracellular proliferation inhibitors, confirmation, cell-based, NIH3T3 host, beta-gal parasite, luminescence, cherry-pick; inhibition, % at 8.35 µM; 72% of 5,600 active; T. cruzi beta-gal in NIH3T3, GalScreen luminescence, 90 h; shares compounds with T cruzi growth-1; AID 651739, 2012;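 active = mean replicate inhibition above about 95% and at least 55% of replicates individually reaching it, limit read from the data; inconclusive = only one of the two criteria is met; inactive = neither criterion is met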
T cruzi growth-3 – inhibitors of intracellular T. cruzi replication, confirmation, NIH3T3 host cells, beta-gal parasites, cherry-pick, set 2 | shares compounds with T cruzi growth-1 | T. cruzi beta-gal in NIH3T3, GalScreen luminescence, 90 h | inhibition, % at 2.09 µM | 21% of 5,600 active | AID 651740, 2012;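 active = mean inhibition above about 95%, with at least 55% of replicates also reaching it, limit read from the data; inconclusive = meets just one of the two conditions; inactive = meets neither condition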;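 note: plate controls were neutral control median for no effect and positive control median for full effect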
NIH3T3 tox – cytotoxicity in mouse NIH/3T3 fibroblasts, confirmation, cytotoxicity control for T. cruzi proliferation inhibitor project, cell-based, cherry-pick, single point. shares compounds with T cruzi growth-1. NIH/3T3 viability, CellTiter-Glo ATP luminescence, 90 h. cytotoxicity (signal decrease), % at 8.35 µM. 14% of 5,600 active. AID 651742, 2012;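 active = mean signal decrease across replicates above about 35% based on untreated-well scatter, with enough replicates individually passing, limit read from the data; inconclusive = no rule stated though some were filed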;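 note: 0% = median of neutral control wells and 100% = median of positive control wells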
NIH3T3 tox 2 – NIH/3T3 fibroblast cytotoxicity, confirmation, cytotoxicity control, cell-based, cherry-pick, single point, set 2. shares compounds with T cruzi growth-1. NIH/3T3 viability, CellTiter-Glo ATP luminescence, 90 h. inhibition, % at 24.9 µM. 56% of 5,600 active;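 active = mean loss of cell viability signal at or above a set limit, and enough replicates individually reaching it; inconclusive = meets only the mean limit or only the replicate share; inactive = meets neither condition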;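 note: 0% = median of neutral control wells and 100% = median of positive control wells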
An asterisk follows results filed as active. Only a selection was taken, and hits are over-represented in it overall.

Results for COC(=O)C[C@@H]1CC[C@H]2[C@@H](COc3ccc(NC(=O)c4cc(C)on4)cc3C(=O)N2C)O1 ?
GASC1 inh: -2.1; T cruzi growth-1: -8.6

Results for CCc1cnc(N2[C@@H](C#N)[C@@H](c3ccc(C#CC(C)C)cc3)[C@@H]2CO)s1 ?
GASC1 inh: -0.6; T cruzi growth-1: 96.9*; T cruzi growth-2: 100.7*; T cruzi growth-3: 108.1*; NIH3T3 tox: 26.0; NIH3T3 tox 2: 74.1*

How did COc1ccc(S(=O)(=O)N(C)C[C@H]2OCCCC[C@@H](C)Oc3ccc(NC(=O)Nc4ccc(F)cc4)cc3C(=O)N([C@@H](C)CO)C[C@@H]2C)cc1 do in these assays?
IDH1 R132H inh: 2.0; GASC1 inh: -4.3; T cruzi growth-1: inconclusive

Results for O=C(C[C@@H]1CC[C@@H]2[C@H](COC[C@H](O)CN2C(=O)c2ccccc2)O1)NCc1cccc(F)c1 ?
GASC1 inh: 0.4; T cruzi growth-1: -9.0

Results for OC[C@H]1[C@H](c2ccc(Br)cc2)[C@@H]2CN(Cc3ccccn3)CCCCN12 ?
GASC1 inh: -1.9; T cruzi growth-1: 108.6*; T cruzi growth-2: inconclusive; T cruzi growth-3: 55.2; NIH3T3 tox: 2.8; NIH3T3 tox 2: 3.4

What do the screens show for `CCCC#Cc1ccc([C@@H]2[C@H](CO)N3CCCCN(S(=O)(=O)Cc4ccccc4)C[C@@H]23)cc1`?
GASC1 inh: -0.5; T cruzi growth-1: 82.6

How did C[C@@H]1CN([C@@H](C)CO)C(=O)Cc2cc(NC(=O)c3ccncc3)ccc2O[C@H]1CN(C)S(=O)(=O)c1ccccc1 do in these assays?
IDH1 R132H inh: -0.6; GASC1 inh: -1.0

Results for CNC[C@H]1Oc2ccc(NC(=O)C3CCCCC3)cc2CC(=O)N([C@H](C)CO)C[C@H]1C ?
IDH1 R132H inh: 2.0; GASC1 inh: -0.8; T cruzi growth-1: 37.7

Results for N#C[C@@H]1[C@@H](c2ccccc2)[C@@H](CO)N1C(=O)c1cccnc1 ?
GASC1 inh: -0.3; T cruzi growth-1: 21.6

How did COc1cccc(C#Cc2ccc3c(c2)O[C@H](CN(C)C)[C@H](C)CN([C@@H](C)CO)S3(=O)=O)c1 do in these assays?
IDH1 R132H inh: -1.0; GASC1 inh: -1.1; T cruzi growth-1: 23.0

Results for CCCCCC(O)/C=C/C=O (configuration not stated) ?
IDH1 R132H inh: 0.5

Results for Cc1cccc(S(=O)(=O)N2C[C@H]3[C@@H](c4ccccc42)[C@H](CO)N3Cc2cccnc2)c1 ?
GASC1 inh: -0.9; T cruzi growth-1: 85.2

What do the screens show for `C[C@@H]1CN([C@H](C)CO)S(=O)(=O)c2ccc(-c3cncnc3)cc2O[C@@H]1CN(C)Cc1cncnc1`?
IDH1 R132H inh: -0.2; GASC1 inh: 1.8; T cruzi growth-1: 24.5

What do the screens show for `CCC(=O)NC[C@H]1[C@@H](c2ccc(-c3ccccc3)cc2)[C@H](CO)N1C(=O)C1CC1`?
GASC1 inh: -0.7; T cruzi growth-1: 98.0*; T cruzi growth-2: -19.0; T cruzi growth-3: -22.4; NIH3T3 tox: -9.5; NIH3T3 tox 2: 7.9

What do the screens show for `O=C(C[C@@H]1CC[C@@H]2[C@H](COC[C@@H](O)CN2CCc2ccccc2)O1)N1CCC(Cc2ccccc2)CC1`?
GASC1 inh: 0.0; T cruzi growth-1: 86.3

How did COC(=O)c1ccccc1NC(=O)CN(c1cccc2ccccc12)S(C)(=O)=O do in these assays?
IDH1 R132H inh: 0.1

Results for C[C@@H]1CN([C@H](C)CO)C(=O)c2cc(C#Cc3cccc(F)c3)cnc2O[C@H]1CN(C)C(=O)c1ccccc1F ?
IDH1 R132H inh: -4.9; GASC1 inh: -0.1; T cruzi growth-1: 104.0*; T cruzi growth-2: 105.8*; T cruzi growth-3: 44.1; NIH3T3 tox: 42.6*; NIH3T3 tox 2: inconclusive

How did C[C@H]1CN([C@@H](C)CO)S(=O)(=O)c2ccc(/C=C/c3ccccc3)cc2O[C@@H]1CN(C)C(=O)c1ccc2c(c1)OCO2 do in these assays?
IDH1 R132H inh: 2.5; GASC1 inh: -2.4; T cruzi growth-1: 118.5*; T cruzi growth-2: 104.3*; T cruzi growth-3: 61.1; NIH3T3 tox: 30.4; NIH3T3 tox 2: 38.5*

What do the screens show for `C[C@@H]1CN([C@@H](C)CO)C(=O)c2ccccc2-c2ccccc2CO[C@@H]1CN(C)Cc1ccncc1`?
IDH1 R132H inh: -0.1; GASC1 inh: 1.5; T cruzi growth-1: inconclusive; T cruzi growth-2: 38.0; T cruzi growth-3: -30.3; NIH3T3 tox: 11.3; NIH3T3 tox 2: inconclusive

How did COc1cccc(C#Cc2ccc([C@H]3[C@H](C#N)N(C(=O)C4CCC4)[C@H]3CO)cc2)c1 do in these assays?
GASC1 inh: -1.6; T cruzi growth-1: 96.8*; T cruzi growth-2: 95.5*; T cruzi growth-3: 55.6; NIH3T3 tox: 33.7; NIH3T3 tox 2: 62.6*

What do the screens show for `O=C(C[C@@H]1CC[C@@H]2[C@H](COC[C@H](O)CN2C(=O)c2ccccc2F)O1)NCc1ccc(Cl)cc1`?
GASC1 inh: 0.8; T cruzi growth-1: 1.2

Results for CN(C)C(=O)c1ccc(-c2ccc([C@H]3[C@@H](CO)N4CCCCN(C(=O)C5CCC5)C[C@@H]34)cc2)cc1 ?
T cruzi growth-1: 106.0*; T cruzi growth-2: 102.0*; T cruzi growth-3: 89.1; NIH3T3 tox: 8.8; NIH3T3 tox 2: 26.9

Results for CC(C)CC#Cc1ccc2c(c1)O[C@H](CN(C)C(=O)Cc1ccncc1)[C@H](C)CN([C@@H](C)CO)S2(=O)=O ?
IDH1 R132H inh: 0.1; GASC1 inh: -1.2; T cruzi growth-1: 100.6*; T cruzi growth-2: 101.2*; T cruzi growth-3: 52.6; NIH3T3 tox: -1.9; NIH3T3 tox 2: 5.3

What do the screens show for `C/C=C/c1cnc2c(c1)C(=O)N([C@H](C)CO)C[C@@H](C)[C@H](CN(C)S(=O)(=O)c1ccccc1)O2`?
IDH1 R132H inh: -0.3; GASC1 inh: -0.2; T cruzi growth-1: 68.6
